Measured values from ChEMBL document CHEMBL5058577, “EUbOPEN Chemogenomics Library 2 (Multiplex)” (2022).

System: HEK-293T
Experiment: Multiplex assay against HEK293T
Assay type: toxicity, cell-based
Details: human
Outline: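 Cells stained live at seeding with Hoechst33342, BioTracker Green Microtubule Cytoskeleton Dye, MitoTracker Red and Annexin V Alexa Fluor 680 were imaged on a CQ1 microscope at 37°C and 5% CO2 after compound addition. Their classification by CellPathfinder machine-learning gating ran from Hoechst high-intensity objects versus normal cells, to healthy, pyknosed or fragmented nuclei among normal cells, to mitotic or apoptotic among pyknosed cells. Tubulin, mitochondrial-mass and membrane-permeability phenotypes are per cents of healthy-nucleus cells.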

[1] = 12 h, 1 µM, compound concentration 1 uM, replicate 1
[2] = 12 h, 1 µM, compound concentration 1 uM, replicate 2
[3] = 12 h, 10 µM, compound concentration 10 uM, replicate 1
[4] = 12 h, 10 µM, compound concentration 10 uM, replicate 2
[5] = 24 h, 1 µM, compound concentration 1 uM, replicate 1
[6] = 24 h, 1 µM, compound concentration 1 uM, replicate 2
[7] = 24 h, 10 µM, compound concentration 10 uM, replicate 1
[8] = 24 h, 10 µM, compound concentration 10 uM, replicate 2
[9] = 48 h, 1 µM, compound concentration 1 uM, replicate 1
[10] = 48 h, 1 µM, compound concentration 1 uM, replicate 2
[11] = 48 h, 10 µM, compound concentration 10 uM, replicate 1
[12] = 48 h, 10 µM, compound concentration 10 uM, replicate 2

O=C(Nc1cc(-c2ccccc2)nn1-c1ccccc1F)c1ccc([N+](=O)[O-])cc1
Population Apoptotic (%) [1]: 33%
Population Fragmented Nuclei (%) [1]: 7%
Population Healthy Nuclei (%) [1]: 78%
Population Hoechst High Intensity Objects (%) [1]: 9%
Population Membrane Permeable-Phenotype (%) [1]: 0%
Population Mitochondria Different-Phenotype (%) [1]: 31%
Population Mitotic Cells (%) [1]: 66%
Population Normal (%) [1]: 90%
Population Pyknosed Nuclei (%) [1]: 13%
Population Tubulin-Different-Phenotype (%) [1]: 19%
Total Cell Count [1]: 402
Population Apoptotic (%) [2]: 37%
Population Fragmented Nuclei (%) [2]: 6%
Population Healthy Nuclei (%) [2]: 83%
Population Hoechst High Intensity Objects (%) [2]: 6%
Population Mitochondria Different-Phenotype (%) [2]: 48%
Population Mitotic Cells (%) [2]: 62%
Population Normal (%) [2]: 94%
Population Pyknosed Nuclei (%) [2]: 9%
Total Cell Count [2]: 417
Population Apoptotic (%) [3]: 37%
Population Fragmented Nuclei (%) [3]: 10%
Population Healthy Nuclei (%) [3]: 71%
Population Hoechst High Intensity Objects (%) [3]: 5%
Population Membrane Permeable-Phenotype (%) [3]: 0%
Population Mitochondria Different-Phenotype (%) [3]: 41%
Population Mitotic Cells (%) [3]: 62%
Population Normal (%) [3]: 94%
Population Pyknosed Nuclei (%) [3]: 17%
Population Tubulin-Different-Phenotype (%) [3]: 40%
Total Cell Count [3]: 342
Population Apoptotic (%) [4]: 44%
Population Fragmented Nuclei (%) [4]: 6%
Population Healthy Nuclei (%) [4]: 73%
Population Hoechst High Intensity Objects (%) [4]: 6%
Population Mitochondria Different-Phenotype (%) [4]: 65%
Population Mitotic Cells (%) [4]: 55%
Population Normal (%) [4]: 93%
Population Pyknosed Nuclei (%) [4]: 20%
Population Tubulin-Different-Phenotype (%) [4]: 45%
Total Cell Count [4]: 367
Population Apoptotic (%) [5]: 33%
Population Fragmented Nuclei (%) [5]: 8%
Population Healthy Nuclei (%) [5]: 78%
Population Hoechst High Intensity Objects (%) [5]: 4%
Population Membrane Permeable-Phenotype (%) [5]: 0%
Population Mitochondria Different-Phenotype (%) [5]: 21%
Population Mitotic Cells (%) [5]: 66%
Population Normal (%) [5]: 95%
Population Pyknosed Nuclei (%) [5]: 12%
Population Tubulin-Different-Phenotype (%) [5]: 17%
Total Cell Count [5]: 481
Population Apoptotic (%) [6]: 35%
Population Fragmented Nuclei (%) [6]: 12%
Population Membrane Permeable-Phenotype (%) [6]: 1%
Population Mitochondria Different-Phenotype (%) [6]: 31%
Population Mitotic Cells (%) [6]: 64%
Population Pyknosed Nuclei (%) [6]: 8%
Population Tubulin-Different-Phenotype (%) [6]: 16%
Total Cell Count [6]: 530
Population Apoptotic (%) [7]: 15%
Population Fragmented Nuclei (%) [7]: 9%
Population Healthy Nuclei (%) [7]: 77%
Population Hoechst High Intensity Objects (%) [7]: 2%
Population Membrane Permeable-Phenotype (%) [7]: 0%
Population Mitochondria Different-Phenotype (%) [7]: 35%
Population Mitotic Cells (%) [7]: 84%
Population Normal (%) [7]: 97%
Population Pyknosed Nuclei (%) [7]: 13%
Population Tubulin-Different-Phenotype (%) [7]: 35%
Total Cell Count [7]: 434
Population Apoptotic (%) [8]: 22%
Population Fragmented Nuclei (%) [8]: 7%
Population Healthy Nuclei (%) [8]: 83%
Population Hoechst High Intensity Objects (%) [8]: 3%
Population Mitochondria Different-Phenotype (%) [8]: 47%
Population Mitotic Cells (%) [8]: 77%
Population Normal (%) [8]: 96%
Population Pyknosed Nuclei (%) [8]: 8%
Population Tubulin-Different-Phenotype (%) [8]: 33%
Total Cell Count [8]: 482
Population Apoptotic (%) [9]: 17%
Population Fragmented Nuclei (%) [9]: 13%
Population Healthy Nuclei (%) [9]: 79%
Population Hoechst High Intensity Objects (%) [9]: 3%
Population Membrane Permeable-Phenotype (%) [9]: 2%
Population Mitochondria Different-Phenotype (%) [9]: 14%
Population Mitotic Cells (%) [9]: 82%
Population Normal (%) [9]: 96%
Population Pyknosed Nuclei (%) [9]: 7%
Population Tubulin-Different-Phenotype (%) [9]: 9%
Total Cell Count [9]: 893
Population Apoptotic (%) [10]: 33%
Population Fragmented Nuclei (%) [10]: 17%
Population Healthy Nuclei (%) [10]: 74%
Population Hoechst High Intensity Objects (%) [10]: 2%
Population Mitochondria Different-Phenotype (%) [10]: 15%
Population Mitotic Cells (%) [10]: 66%
Population Normal (%) [10]: 97%
Population Tubulin-Different-Phenotype (%) [10]: 11%
Total Cell Count [10]: 799
Population Apoptotic (%) [11]: 22%
Population Fragmented Nuclei (%) [11]: 12%
Population Healthy Nuclei (%) [11]: 77%
Population Hoechst High Intensity Objects (%) [11]: 2%
Population Membrane Permeable-Phenotype (%) [11]: 2%
Population Mitochondria Different-Phenotype (%) [11]: 19%
Population Mitotic Cells (%) [11]: 77%
Population Normal (%) [11]: 97%
Population Pyknosed Nuclei (%) [11]: 9%
Population Tubulin-Different-Phenotype (%) [11]: 23%
Total Cell Count [11]: 671
Population Apoptotic (%) [12]: 20%
Population Fragmented Nuclei (%) [12]: 15%
Population Hoechst High Intensity Objects (%) [12]: 3%
Population Membrane Permeable-Phenotype (%) [12]: 1%
Population Mitochondria Different-Phenotype (%) [12]: 27%
Population Mitotic Cells (%) [12]: 79%
Population Normal (%) [12]: 96%
Population Pyknosed Nuclei (%) [12]: 6%
Population Tubulin-Different-Phenotype (%) [12]: 26%
Total Cell Count [12]: 666

COc1c(Nc2ccc(S(C)(=O)=O)nc2C)ncnc1OC1CCN(C(=O)OC(C)C)CC1 [ADP-597]
Population Apoptotic (%) [1]: 29%
Population Fragmented Nuclei (%) [1]: 5%
Population Healthy Nuclei (%) [1]: 78%
Population Hoechst High Intensity Objects (%) [1]: 6%
Population Membrane Permeable-Phenotype (%) [1]: 0%
Population Mitochondria Different-Phenotype (%) [1]: 47%
Population Mitotic Cells (%) [1]: 70%
Population Normal (%) [1]: 93%
Population Pyknosed Nuclei (%) [1]: 16%
Population Tubulin-Different-Phenotype (%) [1]: 36%
Total Cell Count [1]: 430
Population Apoptotic (%) [2]: 38%
Population Fragmented Nuclei (%) [2]: 4%
Population Healthy Nuclei (%) [2]: 80%
Population Hoechst High Intensity Objects (%) [2]: 3%
Population Mitochondria Different-Phenotype (%) [2]: 62%
Population Mitotic Cells (%) [2]: 62%
Population Normal (%) [2]: 96%
Population Pyknosed Nuclei (%) [2]: 14%
Population Tubulin-Different-Phenotype (%) [2]: 25%
Total Cell Count [2]: 347
Population Apoptotic (%) [3]: 47%
Population Fragmented Nuclei (%) [3]: 7%
Population Healthy Nuclei (%) [3]: 75%
Population Hoechst High Intensity Objects (%) [3]: 8%
Population Membrane Permeable-Phenotype (%) [3]: 0%
Population Mitochondria Different-Phenotype (%) [3]: 70%
Population Mitotic Cells (%) [3]: 52%
Population Normal (%) [3]: 91%
Population Pyknosed Nuclei (%) [3]: 17%
Population Tubulin-Different-Phenotype (%) [3]: 44%
Total Cell Count [3]: 302
Population Healthy Nuclei (%) [4]: 72%
Population Hoechst High Intensity Objects (%) [4]: 25%
Population Mitochondria Different-Phenotype (%) [4]: 71%
Population Normal (%) [4]: 74%
Population Pyknosed Nuclei (%) [4]: 20%
Population Tubulin-Different-Phenotype (%) [4]: 36%
Total Cell Count [4]: 238
Population Apoptotic (%) [5]: 23%
Population Fragmented Nuclei (%) [5]: 7%
Population Healthy Nuclei (%) [5]: 81%
Population Hoechst High Intensity Objects (%) [5]: 2%
Population Membrane Permeable-Phenotype (%) [5]: 0%
Population Mitochondria Different-Phenotype (%) [5]: 20%
Population Mitotic Cells (%) [5]: 76%
Population Normal (%) [5]: 97%
Population Pyknosed Nuclei (%) [5]: 11%
Population Tubulin-Different-Phenotype (%) [5]: 16%
Total Cell Count [5]: 587
Population Apoptotic (%) [6]: 30%
Population Fragmented Nuclei (%) [6]: 6%
Population Healthy Nuclei (%) [6]: 84%
Population Hoechst High Intensity Objects (%) [6]: 3%
Population Membrane Permeable-Phenotype (%) [6]: 1%
Population Mitochondria Different-Phenotype (%) [6]: 34%
Population Mitotic Cells (%) [6]: 69%
Population Normal (%) [6]: 96%
Population Pyknosed Nuclei (%) [6]: 9%
Population Tubulin-Different-Phenotype (%) [6]: 15%
Total Cell Count [6]: 447
Population Apoptotic (%) [7]: 44%
Population Fragmented Nuclei (%) [7]: 9%
Population Healthy Nuclei (%) [7]: 74%
Population Hoechst High Intensity Objects (%) [7]: 7%
Population Membrane Permeable-Phenotype (%) [7]: 0%
Population Mitochondria Different-Phenotype (%) [7]: 58%
Population Mitotic Cells (%) [7]: 55%
Population Normal (%) [7]: 92%
Population Pyknosed Nuclei (%) [7]: 15%
Population Tubulin-Different-Phenotype (%) [7]: 38%
Total Cell Count [7]: 355
Population Apoptotic (%) [8]: 63%
Population Fragmented Nuclei (%) [8]: 11%
Population Healthy Nuclei (%) [8]: 71%
Population Hoechst High Intensity Objects (%) [8]: 21%
Population Mitochondria Different-Phenotype (%) [8]: 54%
Population Mitotic Cells (%) [8]: 36%
Population Normal (%) [8]: 78%
Population Pyknosed Nuclei (%) [8]: 17%
Population Tubulin-Different-Phenotype (%) [8]: 25%
Total Cell Count [8]: 300
Population Apoptotic (%) [9]: 25%
Population Fragmented Nuclei (%) [9]: 13%
Population Healthy Nuclei (%) [9]: 78%
Population Hoechst High Intensity Objects (%) [9]: 2%
Population Membrane Permeable-Phenotype (%) [9]: 0%
Population Mitochondria Different-Phenotype (%) [9]: 18%
Population Mitotic Cells (%) [9]: 75%
Population Normal (%) [9]: 97%
Population Pyknosed Nuclei (%) [9]: 8%
Population Tubulin-Different-Phenotype (%) [9]: 13%
Total Cell Count [9]: 924
Population Apoptotic (%) [10]: 36%
Population Healthy Nuclei (%) [10]: 77%
Population Hoechst High Intensity Objects (%) [10]: 5%
Population Membrane Permeable-Phenotype (%) [10]: 1%
Population Mitochondria Different-Phenotype (%) [10]: 23%
Population Mitotic Cells (%) [10]: 63%
Population Normal (%) [10]: 94%
Population Pyknosed Nuclei (%) [10]: 9%
Population Tubulin-Different-Phenotype (%) [10]: 14%
Total Cell Count [10]: 590
Population Apoptotic (%) [11]: 35%
Population Fragmented Nuclei (%) [11]: 15%
Population Healthy Nuclei (%) [11]: 73%
Population Hoechst High Intensity Objects (%) [11]: 4%
Population Membrane Permeable-Phenotype (%) [11]: 0%
Population Mitochondria Different-Phenotype (%) [11]: 38%
Population Mitotic Cells (%) [11]: 64%
Population Normal (%) [11]: 95%
Population Pyknosed Nuclei (%) [11]: 11%
Population Tubulin-Different-Phenotype (%) [11]: 23%
Total Cell Count [11]: 494
Population Apoptotic (%) [12]: 43%
Population Fragmented Nuclei (%) [12]: 13%
Population Hoechst High Intensity Objects (%) [12]: 10%
Population Mitochondria Different-Phenotype (%) [12]: 32%
Population Mitotic Cells (%) [12]: 56%
Population Normal (%) [12]: 89%
Population Pyknosed Nuclei (%) [12]: 12%
Population Tubulin-Different-Phenotype (%) [12]: 18%
Total Cell Count [12]: 392
